The values that follow come from ChEMBL document CHEMBL2177062, “Bile acid-based 1,2,4-trioxanes: synthesis and antimalarial assessment” (J Med Chem, 2012).

Calls of active or inactive are those of the source. The rule behind the calls is not given here.

Data set [1] deals with Plasmodium yoelii nigeriensis. As to the kind of experiment: Antimalarial activity in multidrug-resistant Plasmodium yoelii nigeriensis infected Swiss mouse assessed as suppression of parasitaemia at 96 mg/kg, po two devided dose daily for 4 days. Type of data set: functional. Summed up:
(§1)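 Swiss mice of either sex (20 2 g) inoculated ip with 1 × 10⁶ MDR P. yoelii nigeriensis parasites on day 0. Five mice per dose, given oral doses in groundnut oil from day 0 to 3, twice daily. Parasitaemia read from thin blood smears on day 4. Suppression = [(C − T)/C] × 100 versus untreated controls. 100% means no parasites seen in 50 oil-immersion fields.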

Data set [2] has as its system Plasmodium yoelii nigeriensis. Kind of data set: Antimalarial activity in multidrug-resistant Plasmodium yoelii nigeriensis infected Swiss mouse assessed as disease cure at 24 mg/kg, po two devided dose daily for 4 days by 28 day survival assay. Type of data set: functional. Summed up: (§2)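 Swiss mice of either sex (20 2 g) inoculated ip with 1 × 10⁶ MDR P. yoelii nigeriensis (chloroquine-, mefloquine-, halofantrine-resistant) parasites on day 0. Five mice per dose. Oral dosing in groundnut oil (0.1 mL per dose) from day 0 to 3, as two divided doses daily. Thin blood smears on day 4, then twice weekly to day 28. Mice without patent infection by day 28 scored cured; % protection = fraction of mice cured. β-arteether as positive control.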

Data set [3] can be described thus: Lipophilicity, log P of the compound. Type of data set: physicochemical. The note with it: octanol/water. Summed up: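 log P calculated in silico, not measured experimentally.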
The test system of data set [4] is Plasmodium yoelii nigeriensis. Kind of data set: Antimalarial activity in multidrug-resistant Plasmodium yoelii nigeriensis infected Swiss mouse assessed as suppression of parasitaemia at 24 mg/kg, po two devided dose daily for 4 days. Type of data set: functional. Summed up:
as §1

Data set [5] has as its system Plasmodium yoelii nigeriensis. As to the kind of experiment: Antimalarial activity in multidrug-resistant Plasmodium yoelii nigeriensis infected Swiss mouse assessed as suppression of parasitaemia at 48 mg/kg, po two devided dose daily for 4 days. Type of data set: functional. Summed up: as §1
Data set [6] relates to Plasmodium yoelii nigeriensis. As to the kind of experiment: Antimalarial activity in multidrug-resistant Plasmodium yoelii nigeriensis infected Swiss mouse assessed as disease cure at 12 mg/kg, po two devided dose daily for 4 days by 28 day survival assay. Also noted: dose 12 mg/kg. It is filed as functional, organism-based. Summed up:
as §2

Data set [7] deals with Plasmodium yoelii nigeriensis. Kind of data set: Antimalarial activity in multidrug-resistant Plasmodium yoelii nigeriensis infected Swiss mouse assessed as disease cure at 48 mg/kg, po two devided dose daily for 4 days by 28 day survival assay. It is filed as functional, organism-based. More on the design: dose 48 mg/kg. Summed up: as §2
Data set [8] relates to Plasmodium yoelii nigeriensis. Kind of data set: Antimalarial activity in multidrug-resistant Plasmodium yoelii nigeriensis infected Swiss mouse assessed as disease cure at 96 mg/kg, po two devided dose daily for 4 days by 28 day survival assay. It is filed as functional. Summed up: as §2

For orientation: logP means a log measure of how a compound divides between an organic and an aqueous phase. A low value points to a more hydrophilic compound.

On to `C=C(c1ccc(F)cc1)[C@@H]1CO[C@@]2(CC[C@@]3(C)[C@H](CC[C@@H]4[C@@H]3CC[C@]3(C)[C@@H](C(C)=O)CC[C@@H]43)C2)OO1` (relative stereo; form 2) [listing 1 of 2 here], for which the Activity in data set [1] was 100%; in data set [2], 60%; in data set [4], 100%; in data set [5] (48 mg/kg), 100%. Further, in data set [3], the log partition coefficient (logP) is 7.36.
With `C=C(c1ccc(Br)cc1)[C@@H]1CO[C@@]2(CC[C@@]3(C)[C@H](CC[C@@H]4[C@@H]3CC[C@]3(C)[C@@H](O)CC[C@@H]43)C2)OO1` (relative stereo; form 2), the result in data set [6] was inactive. The result in data set [2], in data set [7] and in data set [8] was Active.
Consider `C=C(c1ccc(Br)cc1)[C@@H]1CO[C@@]2(CC[C@@]3(C)[C@H](CC[C@@H]4[C@@H]3CC[C@]3(C)[C@@H](C(C)=O)CC[C@@H]43)C2)OO1` (relative stereo; form 1) [listing 1 of 2 here], for which the Activity in data set [1] (96 mg/kg), in data set [4] and in data set [5] was 100% in each case. The molecule also gave a logP in data set [3] of 8.03.
Regarding `C=C(c1ccc(F)cc1)[C@@H]1CO[C@@]2(CC[C@@]3(C)[C@H](CC[C@@H]4[C@@H]3CC[C@]3(C)[C@@H](O)CC[C@@H]43)C2)OO1` (relative stereo; form 2), in data set [6], the outcome was inactive. Besides, the result in data set [2], in data set [7] and in data set [8] was Active.
Consider `C=C(c1ccccc1)[C@@H]1CO[C@@]2(CC[C@@]3(C)[C@H](CC[C@@H]4[C@@H]3CC[C@]3(C)[C@@H](C(C)=O)CC[C@@H]43)C2)OO1` (relative stereo; form 2) [listing 1 of 2 here], for which the result in data set [7] and in data set [8] was Active.
As for `C=C(c1ccc(Cl)cc1)[C@@H]1CO[C@@]2(CC[C@@]3(C)[C@H](CC[C@@H]4[C@@H]3CC[C@]3(C)[C@@H](C(C)=O)CC[C@@H]43)C2)OO1` (relative stereo; form 2), the Activity in data set [1] (96 mg/kg) turned out to be 100%; in data set [2] it was 60%; in data set [4] it was 100%; in data set [5], 100%. Moreover, in data set [3], the logP is 7.76.
Consider `C=C(c1ccc(F)cc1)[C@@H]1CO[C@@]2(CC[C@@]3(C)[C@H](CC[C@@H]4[C@@H]3CC[C@]3(C)[C@@H](C(C)=O)CC[C@@H]43)C2)OO1` (relative stereo; form 2) [listing 2 of 2 here], for which the outcome in data set [7] and in data set [8] was Active.
In the case of `C=C(c1ccccc1)[C@@H]1CO[C@@]2(CC[C@@]3(C)[C@H](CC[C@@H]4[C@@H]3CC[C@]3(C)[C@@H](C(C)=O)CC[C@@H]43)C2)OO1` (relative stereo; form 2) [listing 2 of 2 here], the Activity was 100% in data set [1] (96 mg/kg), 60% in data set [2], 100% in data set [4] and 100% in data set [5]. Moreover, in data set [3], the logP is 7.2.
Consider `C=C(c1ccc(F)cc1)[C@@H]1CO[C@@]2(CC[C@@]3(C)[C@H](CC[C@@H]4[C@@H]3CC[C@]3(C)[C@@H](C(C)=O)CC[C@@H]43)C2)OO1` (relative stereo; form 1), for which the Activity in data set [5] (48 mg/kg) is 88.03%.
On to `CCO[C@H]1O[C@@H]2O[C@@]3(C)CC[C@H]4[C@H](C)CC[C@@H]([C@H]1C)[C@@]24OO3` [ARTEMOTIL], for which the Activity was 20% in data set [2], 100% in data set [4] and 100% in data set [5]. The result in data set [7] was Active.
`C=C(c1ccc(Br)cc1)[C@@H]1CO[C@@]2(CC[C@@]3(C)[C@H](CC[C@@H]4[C@@H]3CC[C@]3(C)[C@@H](C(C)=O)CC[C@@H]43)C2)OO1` (relative stereo; form 1) [listing 2 of 2 here]: the result in data set [2] and in data set [7] was inactive. For the same molecule, the result in data set [8] was Active.
